Data: ChEMBL document CHEMBL5331111, “Synthetic Biology Facilitates Semisynthetic Development of Type V Glycopeptide Antibiotics Targeting Vancomycin-Resistant Enterococcus” (J Med Chem, 2023)
In brackets after ≈: the same amount, converted by molar mass.

Experiments:
Format in all cases: functional
Enterococcus faecium [1] = experiment: Antibacterial activity against Enterococcus faecium WCC 0516 assessed as inhibition of bacterial growth by Mueller-Hinton broth based assay
Enterococcus faecium [2] = experiment: Antibacterial activity against Enterococcus faecium WCC 0586 assessed as inhibition of bacterial growth by Mueller-Hinton broth based assay
[3] = system: Mycolicibacterium fortuitum; experiment: Antimycobacterial activity against Mycobacterium fortuitum ATCC 6891 assessed as inhibition of bacterial growth measured after 2 days by resazurin dye based analysis; settings: ATCC 6891, 48 h, time 2 day
Outline: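 Cultured in 7H9 with 0.2% glycerol, 10% OADC and 0.05% Tween-80. Inoculum diluted to ~5 × 10^5 CFU/mL and confirmed at 3–8 × 10^5 by plating on 7H10 agar. Growth read at 2 days, then 30 μg/mL resazurin added for one more day. Values averaged from at least two experiments.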

Enterococcus faecium [4] = experiment: Antibacterial activity against Enterococcus faecium WCC 0499 assessed as inhibition of bacterial growth by Mueller-Hinton broth based assay
Enterococcus gallinarum = experiment: Antibacterial activity against vancomycin-resistant Enterococcus gallinarum ATCC 49573 assessed as inhibition of bacterial growth by Mueller-Hinton broth based assay
Enterococcus faecium [5] = experiment: Antibacterial activity against vancomycin-resistant Enterococcus faecium WCC 0541 assessed as inhibition of bacterial growth by Mueller-Hinton broth based assay
Enterococcus faecium [6] = experiment: Antibacterial activity against wild type Enterococcus faecium ATCC 19434 assessed as inhibition of bacterial growth by Mueller-Hinton broth based assay
Enterococcus faecium [7] = experiment: Antibacterial activity against Enterococcus faecium WCC 0528 assessed as inhibition of bacterial growth by Mueller-Hinton broth based assay
Enterococcus faecium [8] = experiment: Antibacterial activity against Enterococcus faecium WCC 0533 assessed as inhibition of bacterial growth by Mueller-Hinton broth based assay
Enterococcus faecium [9] = experiment: Antibacterial activity against Enterococcus faecium WCC 0524 assessed as inhibition of bacterial growth by Mueller-Hinton broth based assay
Enterococcus faecium [10] = experiment: Antibacterial activity against Enterococcus faecium WCC 0502 assessed as inhibition of bacterial growth by Mueller-Hinton broth based assay
[11] = system: Mycolicibacterium smegmatis; experiment: Antimycobacterial activity against Mycobacterium smegmatis MC2 155 assessed as inhibition of bacterial growth measured after 2 days by resazurin dye based analysis; settings: MC2 155, 48 h, time 2 day
Outline: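 Strains grown in 7H9 broth with 0.2% glycerol, 10% OADC and 0.05% Tween-80. Inoculum was about 5 × 10^5 CFU/mL, checked by plating on 7H10/OADC agar to be 3–8 × 10^5. Read at 2 days for M. smegmatis and 7 days for M. tuberculosis H37Ra, M. bovis and M. avium. Resazurin 30 μg/mL was then added for one further day. Values are averages of at least two experiments.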

Enterococcus faecalis = experiment: Antibacterial activity against vancomycin-resistant Enterococcus faecalis ATCC 51299 assessed as inhibition of bacterial growth by Mueller-Hinton broth based assay
Enterococcus faecium [12] = experiment: Antibacterial activity against vancomycin-resistant Enterococcus faecium ATCC 700221 assessed as inhibition of bacterial growth by Mueller-Hinton broth based assay
Staphylococcus aureus = experiment: Antibacterial activity against Staphylococcus aureus ATCC 33591 assessed as reduction in bacterial growth by Mueller-Hinton broth based assay
Outline: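 Broth MIC by standard procedure in Mueller-Hinton broth, for both B. subtilis 168 and S. aureus ATCC 33591.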

Enterococcus faecium [13] = experiment: Antibacterial activity against Enterococcus faecium WCC 0587 assessed as inhibition of bacterial growth by Mueller-Hinton broth based assay
Enterococcus faecium [14] = experiment: Antibacterial activity against Enterococcus faecium WCC 0492 assessed as inhibition of bacterial growth by Mueller-Hinton broth based assay
Enterococcus faecium [15] = experiment: Antibacterial activity against Enterococcus faecium WCC 0500 assessed as inhibition of bacterial growth by Mueller-Hinton broth based assay
Enterococcus faecium [16] = experiment: Antibacterial activity against Enterococcus faecium WCC 0553 assessed as inhibition of bacterial growth by Mueller-Hinton broth based assay
Enterococcus faecium [17] = experiment: Antibacterial activity against Enterococcus faecium WCC 0545 assessed as inhibition of bacterial growth by Mueller-Hinton broth based assay
Enterococcus faecium [18] = experiment: Antibacterial activity against Enterococcus faecium WCC 0498 assessed as inhibition of bacterial growth by Mueller-Hinton broth based assay
Enterococcus faecium [19] = experiment: Antibacterial activity against Enterococcus faecium WCC 0534 assessed as inhibition of bacterial growth by Mueller-Hinton broth based assay
Enterococcus faecium [20] = experiment: Antibacterial activity against Enterococcus faecium WCC 0495 assessed as inhibition of bacterial growth by Mueller-Hinton broth based assay
Enterococcus faecium [21] = experiment: Antibacterial activity against Enterococcus faecium WCC 0491 assessed as inhibition of bacterial growth by Mueller-Hinton broth based assay
Enterococcus faecium [22] = experiment: Antibacterial activity against Enterococcus faecium WCC 0558 assessed as inhibition of bacterial growth by Mueller-Hinton broth based assay
Enterococcus faecium [23] = experiment: Antibacterial activity against Enterococcus faecium WCC 0537 assessed as inhibition of bacterial growth by Mueller-Hinton broth based assay
Enterococcus faecium [24] = experiment: Antibacterial activity against Enterococcus faecium WCC 0506 assessed as inhibition of bacterial growth by Mueller-Hinton broth based assay

Compound: CN1C(=O)[C@@H]2NC(=O)[C@@H]3NC(=O)[C@@H](c4ccc(O)cc4)NC(=O)[C@H](NC(=O)C(N)c4ccc(O)cc4)Cc4c[nH]c5cc(ccc45)-c4cc3cc(c4O)Oc3ccc(cc3)C[C@H]1C(=O)N[C@@H](C(=O)O)c1ccc(O)c(c1)Oc1ccc2cc1 (some centres not stated)
- MIC (Enterococcus faecium [1]): 8 µg/mL (≈ 7.14 µM)
- MIC (Enterococcus faecium [2]): 8 µg/mL (≈ 7.14 µM)
- MIC [3]: 8 µg/mL (≈ 7.14 µM)
- MIC (Enterococcus faecium [4]): 8 µg/mL (≈ 7.14 µM)
- MIC (Enterococcus gallinarum): 8 µg/mL (≈ 7.14 µM)
- MIC (Enterococcus faecium [5]): 8 µg/mL (≈ 7.14 µM)
- MIC (Enterococcus faecium [6]): 8 µg/mL (≈ 7.14 µM)
- MIC (Enterococcus faecium [7]): 8 µg/mL (≈ 7.14 µM)
- MIC (Enterococcus faecium [8]): 8 µg/mL (≈ 7.14 µM)
- MIC (Enterococcus faecium [9]): 4 µg/mL (≈ 3.57 µM)
- MIC (Enterococcus faecium [10]): 4 µg/mL (≈ 3.57 µM)
- MIC [11]: 8 µg/mL (≈ 7.14 µM)
- MIC (Enterococcus faecalis): 8 µg/mL (≈ 7.14 µM)
- MIC (Enterococcus faecium [12]): 8 µg/mL (≈ 7.14 µM)
- MIC (Staphylococcus aureus): 8 µg/mL (≈ 7.14 µM)
- MIC (Enterococcus faecium [13]): 8 µg/mL (≈ 7.14 µM)
- MIC (Enterococcus faecium [14]): 8 µg/mL (≈ 7.14 µM)
- MIC (Enterococcus faecium [15]): 8 µg/mL (≈ 7.14 µM)
- MIC (Enterococcus faecium [16]): 8 µg/mL (≈ 7.14 µM)
- MIC (Enterococcus faecium [17]): 8 µg/mL (≈ 7.14 µM)
- MIC (Enterococcus faecium [18]): 8 µg/mL (≈ 7.14 µM)
- MIC (Enterococcus faecium [19]): 4 µg/mL (≈ 3.57 µM)
- MIC (Enterococcus faecium [20]): 8 µg/mL (≈ 7.14 µM)
- MIC (Enterococcus faecium [21]): 4 µg/mL (≈ 3.57 µM)
- MIC (Enterococcus faecium [22]): 8 µg/mL (≈ 7.14 µM)
- MIC (Enterococcus faecium [23]): 8 µg/mL (≈ 7.14 µM)
- MIC (Enterococcus faecium [24]): 4 µg/mL (≈ 3.57 µM)
